Non-standard residues stand in square brackets, D forms with d. Residues, ends and D or L forms follow the SMILES beside them. *: point of attachment. NMe1Nal = CN[C@@H](Cc1cccc2ccccc12)C(=O)O; NMeW = CN[C@@H](Cc1c[nH]c2ccccc12)C(=O)O; 1Nal = N[C@@H](Cc1cccc2ccccc12)C(=O)O; 2Nal = N[C@@H](Cc1ccc2ccccc2c1)C(=O)O; Chg = N[C@H](C(=O)O)C1CCCCC1; Phg = N[C@H](C(=O)O)c1ccccc1; Nle = CCCC[C@H](N)C(=O)O; OtBu = CC(C)(C)O*
What follows are compounds tested against T1, Cholecystokinin receptor type A (Cavia porcellus, UniProt Q63931) (assay: Affinity of compound on binding of [3H]pCCK-8 to the cholecystokinin type A receptor in guinea pig pancreatic membrane).
T1 sequence (Q63931 whole entry): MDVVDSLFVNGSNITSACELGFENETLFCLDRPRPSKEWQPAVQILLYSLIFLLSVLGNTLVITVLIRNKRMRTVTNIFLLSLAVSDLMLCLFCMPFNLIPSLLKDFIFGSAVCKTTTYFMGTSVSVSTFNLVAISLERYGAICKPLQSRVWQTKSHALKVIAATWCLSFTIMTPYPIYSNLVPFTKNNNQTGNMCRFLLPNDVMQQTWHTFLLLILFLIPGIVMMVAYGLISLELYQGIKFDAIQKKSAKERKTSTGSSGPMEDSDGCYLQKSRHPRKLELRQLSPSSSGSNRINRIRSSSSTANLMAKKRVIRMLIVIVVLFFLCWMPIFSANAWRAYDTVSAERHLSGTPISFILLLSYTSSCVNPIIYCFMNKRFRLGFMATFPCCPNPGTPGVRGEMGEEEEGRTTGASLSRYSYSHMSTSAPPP
Type: cell membranes
How it was run: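 Competition binding on guinea pig pancreatic membranes (0.2 mg protein/mL) using [3H]pCCK8 at 0.2 nM. Nonspecific binding defined with 1 μM CCK8. Reaction stopped by filtration over BSA-precoated GF/B filters and counted. KI derived by Cheng-Prusoff.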

Row | Ki [nM] | SMILES
1 | 8000 | CN(C(=O)[C@H](Cc1ccccc1)NC(=O)[C@H](CC(=O)O)NC(=O)[C@@H](N)Cc1ccccc1)[C@H](Cc1c[nH]c2ccccc12)C(=O)OC(C)(C)C
2 | 3200 | CN(C(=O)[C@H](Cc1ccccc1)NC(=O)[C@H](CC(=O)O)NC(=O)[C@@H](N)Cc1ccccc1)[C@@H](Cc1c[nH]c2ccccc12)C(=O)OC(C)(C)C
3 | 2100 | CN(C(=O)[C@@H](NC(=O)[C@H](CC(=O)O)NC(=O)[C@@H](N)Cc1cccc2ccccc12)C1CCCCC1)[C@@H](Cc1c[nH]c2ccccc12)C(=O)OC(C)(C)C (H-[1Nal]D[Chg][NMeW]-OtBu)

Each compound was assayed against T2, Gastrin/cholecystokinin type B receptor (Rattus norvegicus, UniProt P30553) (assay: Affinity of compound on binding of [3H]pCCK-8 to the cholecystokinin type B receptor in rat brain membrane).
T2 sequence (P30553 whole entry): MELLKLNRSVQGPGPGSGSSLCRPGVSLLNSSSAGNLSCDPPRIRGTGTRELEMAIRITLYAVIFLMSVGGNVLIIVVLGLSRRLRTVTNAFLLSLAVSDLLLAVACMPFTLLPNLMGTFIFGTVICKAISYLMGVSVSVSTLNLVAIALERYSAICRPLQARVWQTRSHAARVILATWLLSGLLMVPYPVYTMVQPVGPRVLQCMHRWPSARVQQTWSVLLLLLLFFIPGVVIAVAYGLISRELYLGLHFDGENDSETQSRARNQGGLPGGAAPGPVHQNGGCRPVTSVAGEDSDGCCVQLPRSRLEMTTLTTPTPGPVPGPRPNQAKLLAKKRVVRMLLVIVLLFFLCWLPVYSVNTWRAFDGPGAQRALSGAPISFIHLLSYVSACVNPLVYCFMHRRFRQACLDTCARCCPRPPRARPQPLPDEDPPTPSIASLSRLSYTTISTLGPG
Type: cell membranes
How it was run: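 Brain membranes (0.6 mg protein/mL; rat or guinea pig) incubated with 0.2 nM [3H]pCCK8 in 50 mM Tris-HCl pH 7.4, 5 mM MgCl2, 0.2 mg/mL bacitracin, 60 min at 25 °C. Filtered on BSA-precoated GF/B filters and counted. KI by Cheng-Prusoff; mean ± SEM of three experiments, each in triplicate.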

Row | Ki [nM] | SMILES
4 | 51 | CN(C)[C@@H](Cc1cccc2ccccc12)C(=O)N[C@@H](CC(=O)O)C(=O)N[C@H](C(=O)N[C@@H](Cc1c[nH]c2ccccc12)C(=O)OC(C)(C)C)c1ccccc1

Each compound was assayed against T1, Cholecystokinin receptor type A (assay: Displacement of [3H]-pCCK-8 from cholecystokinin-A receptor in guinea pig pancreatic membrane).
Type: cell membranes
How it was run: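 Competition binding on guinea pig pancreatic membranes (0.2 mg protein/mL) using [3H]pCCK8 at 0.2 nM. Reaction stopped by filtration over BSA-precoated GF/B filters and counted. KI derived by Cheng-Prusoff.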

Row | SMILES | Ki [nM]
5 | CC(C)(C)OC(=O)[C@H](Cc1c[nH]c2ccccc12)NC(=O)[C@@H](NC(=O)[C@H](CC(=O)O)NC(=O)[C@@H](N)Cc1cccc2ccccc12)C1CCCCC1 (H-[1Nal]D[Chg]W-OtBu) | 1400
6 | CC(C)(C)OC(=O)[C@H](Cc1c[nH]c2ccccc12)NC(=O)[C@@H](NC(=O)[C@H](CC(=O)O)NC(=O)[C@@H](N)Cc1cccc2ccccc12)c1ccccc1 (H-[1Nal]D[Phg]W-OtBu) | 990
7 | CCCC[C@H](NC(=O)[C@H](CC(=O)O)NC(=O)[C@@H](N)Cc1ccc2ccccc2c1)C(=O)N(C)[C@@H](Cc1c[nH]c2ccccc12)C(=O)OC(C)(C)C (H-[2Nal]D[Nle][NMeW]-OtBu) | 4200
8 | CCCC[C@H](NC(=O)[C@H](CC(=O)O)NC(=O)[C@@H](N)Cc1ccccc1)C(=O)N(C)[C@@H](Cc1c[nH]c2ccccc12)C(=O)OC(C)(C)C (H-FD[Nle][NMeW]-OtBu) | > 5000
9 | CCCC[C@H](NC(=O)[C@H](CC(=O)O)NC(=O)[C@H](Cc1cccc2ccccc12)N(C)C)C(=O)N(C)[C@@H](Cc1c[nH]c2ccccc12)C(=O)OC(C)(C)C | 520
10 | CN(C(=O)[C@H](Cc1ccccc1)NC(=O)[C@H](CC(=O)O)NC(=O)[C@@H](N)Cc1cccc2ccccc12)[C@@H](Cc1c[nH]c2ccccc12)C(=O)OC(C)(C)C (H-[1Nal]DF[NMeW]-OtBu) | 3500
11 | CC(C)(C)OC(=O)[C@H](Cc1c[nH]c2ccccc12)NC(=O)[C@H](Cc1ccccc1)NC(=O)[C@H](CC(=O)O)NC(=O)[C@@H](N)Cc1cccc2ccccc12 (H-[1Nal]DFW-OtBu) | 2400
12 | CN(C)[C@@H](Cc1cccc2ccccc12)C(=O)N[C@@H](CC(=O)O)C(=O)N[C@H](C(=O)N[C@@H](Cc1c[nH]c2ccccc12)C(=O)OC(C)(C)C)C1CCCCC1 | 5400
13 | CN(C)[C@@H](Cc1cccc2ccccc12)C(=O)N[C@@H](CC(=O)O)C(=O)N[C@H](C(=O)N[C@@H](Cc1c[nH]c2ccccc12)C(=O)OC(C)(C)C)c1ccccc1 | 1000

Results, then the compound that gave them:

Row | Ki [nM] | SMILES
14 | 1200 | CCCC[C@H](NC(=O)[C@H](CC(=O)O)NC(=O)[C@@H](N)Cc1cccc2ccccc12)C(=O)N(C)[C@@H](Cc1c[nH]c2ccccc12)C(=O)OC(C)(C)C
15 | 6300 | CCCC[C@H](NC(=O)[C@H](CC(=O)O)NC(=O)[C@@H](N)Cc1cccc2ccccc12)C(=O)N(C)[C@H](Cc1c[nH]c2ccccc12)C(=O)OC(C)(C)C
16 | 1100 | CCCC[C@H](NC(=O)[C@H](CC(=O)O)NC(=O)[C@@H](N)Cc1ccccc1)C(=O)N[C@H](Cc1c[nH]c2ccccc12)C(=O)OC(C)(C)C (stereo in doubt; 13)
17 | 830 | CN(C(=O)[C@@H](NC(=O)[C@H](CC(=O)O)NC(=O)[C@@H](N)Cc1cccc2ccccc12)c1ccccc1)[C@@H](Cc1c[nH]c2ccccc12)C(=O)OC(C)(C)C (H-[1Nal]D[Phg][NMeW]-OtBu)
18 | 1200 | CCCC[C@H](NC(=O)[C@H](CC(=O)O)NC(=O)[C@H](Cc1cccc2ccccc12)NC)C(=O)N(C)[C@@H](Cc1c[nH]c2ccccc12)C(=O)OC(C)(C)C (H-[NMe1Nal]D[Nle][NMeW]-OtBu)

From ChEMBL document CHEMBL1126667, “CCK-B agonist or antagonist activities of structurally hindered and peptidase-resistant Boc-CCK4 derivatives” (J Med Chem, 1993)
